{"source": "paper PMC4042847", "about": "(Journal of the American Chemical Society, 2013)", "key": {"SHV-1 β-lactamase": {"target": "SHV-1 β-lactamase (Klebsiella pneumoniae, UniProt P0AD64)", "experiment": "Steady-state inhibition kinetics with nitrocefin as indicator substrate", "type": "biochemical", "details": "for kobs react 30min: after a 30 min incubation of 1:90 enzyme:inhibitor ratio; for tn (24h): inhibitor:enzyme ratio decreasing activity by 95% after 24 h incubation"}, "ADC-7 β-lactamase": {"test_system": "ADC-7 β-lactamase", "experiment": "IC50, turnover number and timed inactivation with nitrocefin", "type": "biochemical", "outline": "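Enzyme in 10 mM phosphate-buffered saline, pH 7.4, read by diode-array spectrophotometry with nitrocefin (Δε482 = 17,400 M−1cm−1) at 100 μM. IC50: initial velocities after 5 min enzyme–inhibitor pre-incubation. tn: 24 h incubation with increasing inhibitor, then residual activity assayed. Timed inactivation: I:E ratio set from tn; steady-state velocities at set time points over 45 min.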"}, "PDC-3 β-lactamase": {"target": "PDC-3 β-lactamase (Pseudomonas aeruginosa, UniProt P24735, T105A)", "experiment": "IC50 and turnover number with nitrocefin", "type": "biochemical"}, "OXA-24 β-lactamase": {"target": "OXA-24 β-lactamase (Acinetobacter baumannii, UniProt Q8RLA6)", "experiment": "IC50 and turnover number with nitrocefin", "type": "biochemical"}, "[1]": {"experiment": "Spontaneous hydrolysis followed by UV difference spectroscopy", "type": "physicochemical", "details": "3.5 μM in 10 mM PBS, pH 7.4"}, "TEM-2 β-lactamase": {"test_system": "TEM-2 β-lactamase", "details": "cited from earlier work"}}, "data": [{"compound": "7-(tert-butoxycarbonyl)methylidenecephalosporin sulfone [DCM-1-10]", "values": [{"measurement": "IC50 higher than clavulanate", "setting": "SHV-1 β-lactamase; SHV-1", "result": 4, "unit": "fold"}, {"measurement": "IC50 higher than tazobactam", "setting": "SHV-1 β-lactamase; SHV-1", "result": 27, "unit": "fold"}, {"measurement": "Ki greater than tazobactam and clavulanate", "setting": "SHV-1 β-lactamase; SHV-1", "result": "about 166 fold"}, {"measurement": "kobs react lower than clavulanate", "setting": "SHV-1 β-lactamase; SHV-1", "result": "at least 333 fold"}, {"measurement": "kobs react lower than tazobactam", "setting": "SHV-1 β-lactamase; SHV-1", "result": 67, "unit": "fold"}, {"measurement": "Ki", "setting": "SHV-1 β-lactamase; SHV-1, Kiapp corrected for nitrocefin affinity (Km = 20 μM)", "result": "> 20000", "unit": "nM"}, {"measurement": "IC50", "setting": "SHV-1 β-lactamase; SHV-1, NCF 100 μM, 5 min pre-incubation of enzyme with inhibitor", "result": "800 ± 100", "unit": "nM"}, {"measurement": "kobs react 30min", "setting": "SHV-1 β-lactamase; SHV-1", "result": "0.0006 ± 0.0001", "unit": "s⁻¹"}, {"measurement": "tn (24h)", "setting": "SHV-1 β-lactamase; SHV-1", "result": 7}, {"measurement": "inactivation of SHV-1 in timed inactivation", "setting": "SHV-1 β-lactamase; […] nM SHV-1 with 980 nM DCM-1-10 (I:E = 7:1), within 45 min", "result": 95, "unit": "%"}, {"measurement": "timed inactivation of ADC-7 in words", "setting": "ADC-7 β-lactamase; 100 nM ADC-7 with 4.5 μM DCM-1-10, I:E of 45:1", "result": "rapid compared to SHV-1"}, {"measurement": "IC50", "setting": "ADC-7 β-lactamase; ADC-7", "result": "130 ± 10", "unit": "nM"}, {"measurement": "IC50 in words", "setting": "ADC-7 β-lactamase; ADC-7", "result": "submicromolar"}, {"measurement": "IC50", "setting": "PDC-3 β-lactamase", "result": "740 ± 80", "unit": "nM"}, {"measurement": "IC50 in words", "setting": "PDC-3 β-lactamase", "result": "submicromolar"}, {"measurement": "IC50", "setting": "OXA-24 β-lactamase", "result": "> 100000", "unit": "nM"}, {"measurement": "spontaneous rate of hydrolysis", "setting": "[1]", "result": 0.0002, "unit": "µM/s"}, {"measurement": "pseudo first order rate constant of spontaneous hydrolysis", "setting": "[1]; absorbance at 228 nm", "result": "3e-05", "unit": "s⁻¹"}, {"measurement": "inhibition of TEM-2 β-lactamase in words", "setting": "TEM-2 β-lactamase", "result": "potent and specific inhibition"}]}, {"compound": "O=C(O)[C@H]1/C(=C/CO)O[C@@H]2CC(=O)N21", "note": "[Clavulanate, clavulanic acid, reference compound]", "values": [{"measurement": "kobs react 30min", "setting": "SHV-1 β-lactamase; SHV-1", "result": "> 0.2", "unit": "s⁻¹"}, {"measurement": "KI", "setting": "SHV-1 β-lactamase; SHV-1, from fit of kobs versus inhibitor concentration", "result": "2600 ± 300", "unit": "nM"}, {"measurement": "tn (24h)", "setting": "SHV-1 β-lactamase; SHV-1", "result": 40}]}, {"compound": "C[C@]1(Cn2ccnn2)[C@H](C(=O)O)N2C(=O)C[C@H]2S1(=O)=O", "note": "[Tazobactam, tazobactam, reference compound]", "values": [{"measurement": "kobs react 30min", "setting": "SHV-1 β-lactamase; SHV-1", "result": "0.040 ± 0.001", "unit": "s⁻¹"}, {"measurement": "tn (24h)", "setting": "SHV-1 β-lactamase; SHV-1", "result": 5}]}]}
